Assay results: ChEMBL document CHEMBL5226322, “Harnessing the Role of HDAC6 in Idiopathic Pulmonary Fibrosis: Design, Synthesis, Structural Analysis, and Biological Evaluation of Potent Inhibitors” (J Med Chem, 2021)
pIC50: −log10 of the molar value. Activity calls are given as the source filed them. The rule behind the calls is not given here.

Legend:
Histone deacetylase 1 [1] = target: T1, Histone deacetylase 1 (Homo sapiens, UniProt Q13547); test: Inhibition of human recombinant HDAC1 using ZMAL (Z-(Ac)Lys-AMC) as fluorogenic substrate incubated for 120 mins by microplate reader assay
T1 sequence (Q13547 whole entry): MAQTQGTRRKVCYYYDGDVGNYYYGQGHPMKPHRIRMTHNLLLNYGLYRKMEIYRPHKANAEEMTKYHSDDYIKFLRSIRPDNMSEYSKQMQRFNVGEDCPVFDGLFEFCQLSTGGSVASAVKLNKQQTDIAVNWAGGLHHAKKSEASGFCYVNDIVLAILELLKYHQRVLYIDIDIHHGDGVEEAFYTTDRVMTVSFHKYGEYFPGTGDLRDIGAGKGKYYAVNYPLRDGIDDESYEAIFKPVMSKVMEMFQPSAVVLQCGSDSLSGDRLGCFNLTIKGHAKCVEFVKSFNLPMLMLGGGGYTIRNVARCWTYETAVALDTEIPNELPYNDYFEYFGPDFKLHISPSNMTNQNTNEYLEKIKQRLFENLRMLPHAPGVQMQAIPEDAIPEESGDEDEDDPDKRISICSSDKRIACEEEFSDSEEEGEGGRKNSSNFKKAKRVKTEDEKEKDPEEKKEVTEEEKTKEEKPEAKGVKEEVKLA

[2] = target: T2, Protein deacetylase HDAC6 (Homo sapiens, UniProt Q9UBN7); test: Inhibition of human recombinant HDAC6 using ZMAL (Z-(Ac)Lys-AMC) as fluorogenic substrate incubated for 120 mins by microplate reader assay
T2 sequence (Q9UBN7 whole entry): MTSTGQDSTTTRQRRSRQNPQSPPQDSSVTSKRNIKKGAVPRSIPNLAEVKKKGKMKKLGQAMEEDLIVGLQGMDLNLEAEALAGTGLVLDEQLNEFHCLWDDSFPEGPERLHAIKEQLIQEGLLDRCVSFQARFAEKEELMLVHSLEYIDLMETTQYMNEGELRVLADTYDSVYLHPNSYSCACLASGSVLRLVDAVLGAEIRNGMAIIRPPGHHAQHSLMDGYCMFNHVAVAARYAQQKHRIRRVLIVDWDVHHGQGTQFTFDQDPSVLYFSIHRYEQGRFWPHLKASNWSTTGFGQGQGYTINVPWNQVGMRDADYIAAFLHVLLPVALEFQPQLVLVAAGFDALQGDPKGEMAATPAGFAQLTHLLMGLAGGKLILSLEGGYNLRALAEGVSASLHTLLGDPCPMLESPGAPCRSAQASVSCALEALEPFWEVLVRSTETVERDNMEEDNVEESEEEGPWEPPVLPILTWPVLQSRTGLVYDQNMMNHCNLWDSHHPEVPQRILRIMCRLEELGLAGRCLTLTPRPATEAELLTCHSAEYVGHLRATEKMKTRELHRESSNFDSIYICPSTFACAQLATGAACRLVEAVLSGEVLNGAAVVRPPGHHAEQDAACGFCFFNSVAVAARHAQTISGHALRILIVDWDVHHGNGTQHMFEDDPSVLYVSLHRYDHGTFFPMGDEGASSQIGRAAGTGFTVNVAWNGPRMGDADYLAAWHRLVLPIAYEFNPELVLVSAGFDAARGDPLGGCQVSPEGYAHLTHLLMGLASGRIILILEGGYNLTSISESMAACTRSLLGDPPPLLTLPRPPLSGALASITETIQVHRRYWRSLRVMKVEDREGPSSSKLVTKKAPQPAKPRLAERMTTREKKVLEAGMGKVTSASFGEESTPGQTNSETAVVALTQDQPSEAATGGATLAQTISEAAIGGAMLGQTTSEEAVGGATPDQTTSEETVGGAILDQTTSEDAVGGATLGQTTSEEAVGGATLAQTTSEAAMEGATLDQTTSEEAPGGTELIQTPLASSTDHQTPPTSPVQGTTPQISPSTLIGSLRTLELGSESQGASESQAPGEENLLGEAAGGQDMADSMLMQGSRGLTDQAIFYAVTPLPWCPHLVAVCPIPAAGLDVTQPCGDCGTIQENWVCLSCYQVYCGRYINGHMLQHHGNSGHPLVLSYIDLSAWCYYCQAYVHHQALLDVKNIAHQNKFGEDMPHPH

Homo sapiens = organism: Homo sapiens; test: Inhibition of broncho-sphere formation in IPF patient derived human lung organoid assessed as inhibition of 3D organoid formation at 0.1 to 50 nM incubated for 14 days by Bright-field microscopy analysis; format: functional; conditions: dose 0.1-50 nM, time 14.0 day
Method in brief: (§1)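 Airway basal cells from bronchial brushings of IPF patients, 10⁴ cells in Matrigel on transwell inserts with 1:1 BEGM/DMEM. Treated 14 days (1–50 nM per methods; 0.1–50 nM per legend), medium changed every 7 days.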

[3] = target: T3, Protein deacetylase HDAC6 (Homo sapiens) (UniProt Q9UBN7); test: Inhibition of HDAC6 in human U2OS cells assessed as increase in acetylation of alpha-tubulin at 5 uM incubated for 30 hrs by western blot analysis; format: cell-based
T3 sequence (whole entry): T2 sequence (Q9UBN7 whole entry)
Method in brief: (§2)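 Whole lysates (35 μg) and acid-extracted histones (2 μg) run on SDS-PAGE and blotted for acetylated tubulin or acetyl-histone H3; GAPDH or H4 as loading controls.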

[4] = target: T3, Protein deacetylase HDAC6 (Homo sapiens); test: Inhibition of HDAC6 in human NB-4 cells assessed as increase in acetylation of alpha-tubulin at 5 uM incubated for 30 hrs by western blot analysis; format: cell-based; method in brief: as §2
[5] = Inhibition of spheroid count in IPF patient derived human Airway basal cell incubated for 14 days by Bright-field microscopy analysis; format: functional, cell-based; method in brief: as §1
Airway basal cell [6] = test: Inhibition of spheroid count in IPF patient derived human Airway basal cell assessed as reduction in sphere count at 20 to 50 nM incubated for 14 days by Bright-field microscopy analysis; format: functional, cell-based; conditions: dose 20-50 nM, time 14.0 day; method in brief: as §1
Airway basal cell [7] = test: Inhibition of cell proliferation in IPF patient derived human Airway basal cell at 20 to 50 nM incubated for 14 days by MTT assay; format: functional, cell-based; conditions: dose 20-50 nM, time 14.0 day
Method in brief: (§3)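 IPF patient airway basal cell 3D organoid cultures (10⁴ cells in Matrigel, 1:1 BEGM/DMEM) treated 14 days at 1–50 nM, medium changed weekly. Proliferation read by colorimetric MTT on day 14. Mean ± SEM of triplicates, n=3; repeated-measures ANOVA/Friedman test. Reported IC50 is the mean of the count-based and MTT-based IC50s.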

Histone deacetylase 8 = target: T4, Histone deacetylase 8 (Homo sapiens, UniProt Q9BY41); test: Inhibition of human recombinant HDAC8 using FLUOR DE LYS fluorometric substrate pre-incubated for 15 mins and followed by substrate addition and measured after 60 mins by microplate reader assay
T4 sequence (Q9BY41 whole entry): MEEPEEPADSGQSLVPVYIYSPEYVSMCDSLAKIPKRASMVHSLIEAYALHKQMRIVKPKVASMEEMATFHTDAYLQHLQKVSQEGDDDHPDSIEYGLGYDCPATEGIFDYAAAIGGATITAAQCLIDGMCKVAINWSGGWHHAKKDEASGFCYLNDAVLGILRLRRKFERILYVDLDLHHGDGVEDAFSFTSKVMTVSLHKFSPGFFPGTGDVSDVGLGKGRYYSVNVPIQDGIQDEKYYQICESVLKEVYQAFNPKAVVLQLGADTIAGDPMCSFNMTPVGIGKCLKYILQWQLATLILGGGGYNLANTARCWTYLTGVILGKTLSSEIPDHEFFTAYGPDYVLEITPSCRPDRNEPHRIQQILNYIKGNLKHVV
Method in brief: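 Recombinant human HDAC8 at 0.45 U/reaction with 0.5% DMSO; DMSO-only enzyme served as control. Enzyme preincubated 15 min with compound, then Fluor de Lys substrate added (50 μM final) for 1 h at 30 °C. Quenched with 2 μM TSA in Developer II for a further 1 h at 30 °C. Fluorescence read at ex 370/em 450 nm. IC50 from nonlinear dose-response fit.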

Histone deacetylase 1 [8] = target: T1, Histone deacetylase 1; test: Inhibition of HDAC1 in human NB-4 cells assessed as increase in acetylation of histone H3 at 5 uM incubated for 30 hrs by western blot analysis; format: cell-based; method in brief: as §2
Histone deacetylase 1 [9] = target: T1, Histone deacetylase 1; test: Inhibition of HDAC1 in human U87 cells assessed as increase in acetylation of histone H3 at 5 uM incubated for 30 hrs by western blot analysis; format: cell-based; method in brief: as §2
[10] = target: T3, Protein deacetylase HDAC6 (Homo sapiens); test: Inhibition of HDAC6 in human U87 cells assessed as increase in acetylation of alpha-tubulin at 5 uM incubated for 30 hrs by western blot analysis; format: cell-based; method in brief: as §2
[11] = Inhibition of cell proliferation in IPF patient derived human Airway basal cell incubated for 14 days by MTT assay; format: functional, cell-based; conditions: 336 h; method in brief: as §3
NIH3T3 [12] = test: Cytotoxicity in mouse NIH3T3 cells assessed as reduction in cell viability at 20 uM incubated for 24 hrs by neutral red uptake method based UV/visible spectrophotometer analysis; format: toxicity; conditions: nih3t3, 24 h
Method in brief: (§4)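 NIH3T3 mouse fibroblasts grown in DMEM with 10% FCS, L-glutamine/pen-strep and non-essential amino acids (37 °C, 5% CO2). Exposed 24 h to compound diluted from a DMSO stock into medium. Viability measured by Neutral Red uptake: 3 h in NR medium, then acetic acid/ethanol desorb, absorbance at 540 nm. Student's t-test, p<0.05.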

NIH3T3 [13] = test: Cytotoxicity in mouse NIH3T3 cells assessed as reduction in cell viability at 7.5 uM incubated for 24 hrs by neutral red uptake method based UV/visible spectrophotometer analysis; format: toxicity; conditions: nih3t3, 24 h; method in brief: as §4
NIH3T3 [14] = test: Cytotoxicity in mouse NIH3T3 cells assessed as reduction in cell viability at 2 uM incubated for 24 hrs by neutral red uptake method based UV/visible spectrophotometer analysis; format: toxicity; conditions: nih3t3, 24 h; method in brief: as §4
NIH3T3 [15] = test: Cytotoxicity in mouse NIH3T3 cells assessed as reduction in cell viability at 1 uM incubated for 24 hrs by neutral red uptake method based UV/visible spectrophotometer analysis; format: toxicity; conditions: nih3t3, 24 h; method in brief: as §4
NIH3T3 [16] = test: Cytotoxicity in mouse NIH3T3 cells assessed as reduction in cell viability at 5 uM incubated for 24 hrs by neutral red uptake method based UV/visible spectrophotometer analysis; format: toxicity; conditions: nih3t3, 24 h
Method in brief: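 NIH3T3 fibroblasts grown in DMEM with 10% FCS, L-glutamine/pen-strep and non-essential amino acids at 37 °C, 5% CO2. Monolayers exposed 24 h to compound diluted from a DMSO stock into medium. Neutral Red medium then added for 3 h at 37 °C. Dye extracted with acetic acid/ethanol desorb solution and absorbance read at 540 nm. Student's t-test, p<0.05.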

CC1(C)c2ccccc2N(Cc2ccc(OCCCC(=O)NO)cc2)C1c1cccnc1 (racemic)
pIC50 (Histone deacetylase 1 [1]): 5.79
pIC50 [2]: 6.21

CC1(C)c2ccccc2N(Cc2ccc(C(=O)NO)cc2)C1c1ccncc1 (racemic)
inhibition (Homo sapiens): Dose-Dependent Effect
inhibition [3]: Active
inhibition [4]: Active
pIC50 [5]: 8.36
inhibition (Airway basal cell [6]): Active
inhibition (Airway basal cell [7]): Active
pIC50 (Histone deacetylase 1 [1]): 4.97
pIC50 (Histone deacetylase 8): 5.33
inhibition (Histone deacetylase 1 [8]): inactive
pIC50 [2]: 7.21
inhibition (Histone deacetylase 1 [9]): inactive
inhibition [10]: Active
pIC50 [11]: 8.30

CC1(C)c2ccccc2N(Cc2ccc(C(=O)NO)s2)C1c1cccnc1 (racemic)
pIC50 (Histone deacetylase 1 [1]): 5.20
pIC50 [2]: 6.09

CN1CCC2(CC1)c1ccccc1N(Cc1ccc(C(=O)NO)cc1)C2c1cccc(Cl)c1 (racemic)
pIC50 (Histone deacetylase 1 [1]): 5.09
pIC50 [2]: 6.96

CN1CCC2(CC1)c1ccccc1N(Cc1ccc(C(=O)NO)cc1)C2c1ccccc1 (racemic)
inhibition (Homo sapiens): Dose-Dependent Effect
inhibition [4]: Active
pIC50 [5]: 8.59
inhibition (Airway basal cell [6]): Active
inhibition (Airway basal cell [7]): Active
pIC50 (Histone deacetylase 1 [1]): 5.37
inhibition (Histone deacetylase 1 [8]): inactive
pIC50 [2]: 7.14
inhibition (Histone deacetylase 1 [9]): inactive
inhibition [10]: Active
pIC50 [11]: 9.81

CC1(C)c2ccccc2N(Cc2ccc(C(=O)NO)cc2)[C@H]1c1cccnc1
pIC50 (Histone deacetylase 1 [1]): 4.79
pIC50 [2]: 7.04

CN1CCC2(CC1)c1ccccc1N(Cc1ccc(C(=O)NO)cc1)C2c1ccc(Cl)cc1 (racemic)
pIC50 (Histone deacetylase 1 [1]): 5.44
pIC50 [2]: 6.78

CN1CCC2(CC1)c1ccccc1N(Cc1ccc(C(=O)NO)cc1)C2c1cccnc1 (racemic)
pIC50 (Histone deacetylase 1 [1]): 5.12
pIC50 [2]: 6.95

COc1ccc2c(c1)C(C)(C)C(c1cccnc1)N2Cc1ccc(C(=O)NO)cc1 (racemic)
pIC50 (Histone deacetylase 1 [1]): 5.27
pIC50 [2]: 7.17

O=C(CCCCCCC(=O)Nc1ccccc1)NO [VORINOSTAT]
Activity (NIH3T3 [12]): 7%
Activity (NIH3T3 [13]): 22%
Activity (NIH3T3 [14]): 62%
Activity (NIH3T3 [15]): 83%
Activity (NIH3T3 [16]): 31%

CC1(C)c2ccccc2N(Cc2ccc(C(=O)NO)cc2)C1c1ccccc1 (racemic)
pIC50 (Histone deacetylase 1 [1]): 4.73
pIC50 [2]: 6.78

CC(C)(C)OC(=O)N1CCC2(CC1)c1ccccc1N(Cc1ccc(C(=O)NO)cc1)C2c1cccnc1 (racemic)
pIC50 (Histone deacetylase 1 [1]): 5.09
pIC50 [2]: 6.82

CC1(C)c2ccccc2N(Cc2ccc(C(=O)NO)cc2)[C@@H]1c1cccnc1
pIC50 (Histone deacetylase 1 [1]): 5.47
pIC50 [2]: 7.15

CN1CCC2(CC1)c1ccccc1N(Cc1ccc(C(=O)NO)cc1)C2c1ccc(F)cc1 (racemic)
inhibition [4]: Active
pIC50 (Histone deacetylase 1 [1]): 5.21
inhibition (Histone deacetylase 1 [8]): inactive
pIC50 [2]: 6.85
inhibition (Histone deacetylase 1 [9]): inactive
inhibition [10]: Active
